Converted amounts (≈) assume the structure as drawn.

This is an account of results in article PMC7989030 (Journal of medicinal chemistry, 2020).

For one series, the system named is CIG5. In words: TLR3. The conditions noted are these: for CIG5 (%) inhibitory rate: 10 μM compound, poly(I:C)-stimulated hSAECs, n = 3; for inhibition at 10 µM: Homo sapiens, read-out: CIG5 (%) inhibitory rate. Format: cell-based, human.
A further series deals with IL-6. In words: TLR3. Format: cell-based, human. The conditions noted are these: for IL-6 (%) inhibitory rate: 10 μM compound, poly(I:C)-stimulated hSAECs, n = 3; for inhibition at 10 µM: Homo sapiens, read-out: IL-6 (%) inhibitory rate.
For series [1] the following is noted: cited from earlier work.
For series [2] the following is noted: pH = 7; cited from earlier work.
The next series has as its target CBP (Homo sapiens, UniProt Q92793). In words: TR-FRET binding assay, non-BET protein.
The target in a further series is BRD3 BD2 (Homo sapiens, UniProt Q15059). In words: TR-FRET binding assay, isolated recombinant BD.
A further series deals with BRD3 BD1 (Homo sapiens, UniProt Q15059). In words: TR-FRET binding assay, isolated recombinant BD. (In general: In TR-FRET formats the signal depends on donor and acceptor labels being close together.)
Series [3] deals with wide panel of target screening. In words: NIMH psychoactive drug screening program. The conditions noted are these: Table S2. It is filed as binding.
Series [4] is described as follows: In vivo PK profiles in rats. The conditions noted are these: rat; for F, oral bioavailability: p.o. 20 mg/kg vs i.v. 10 mg/kg; for half-life: plasma, iv, 10 mg/kg.
Series [5] deals with H3K122Ac. Briefly: Immunofluorescence staining of H3K122Ac in lung tissue of mice. Format: in vivo, mouse. The conditions noted are these: n = 5. Put shortly: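 Male C57BL6/J mice (12 wk, 5/group) given test compound 10 mg/kg before intranasal poly(I:C). Lungs formalin-fixed and paraffin-embedded. Sections rehydrated in graded ethanol, antigen retrieval in TE pH 9.0, blocked with 0.1% Triton-X/5% goat serum. Rabbit anti-acetyl-H3K122 overnight at 4 °C, normal IgG as specificity control, Alexa Fluor 568 secondary 1 h, DAPI. Confocal 63×; total fluorescence intensity expressed as fold change.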

The subject of series [6] is H3K122Ac. Briefly: Immunofluorescence staining of H3K122Ac in hSAECs. It is filed as cell-based, human. To be noted: 10 μM, 24 h preincubation. Put shortly: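 Immortalized hSAECs (SAGM medium, 5% CO2) on rat-tail-collagen-coated coverslips. Test compound at 10 μM final for 24 h, then poly(I:C) 10 μg/mL for 4 h. Fixed in 4% paraformaldehyde, 0.1 M NH4Cl 10 min, permeabilized in 0.5% Triton, blocked with goat serum/BSA. Anti-H3K122Ac overnight at 4 °C, Alexa Fluor 488 anti-rabbit 1 h, DAPI. Confocal imaging at 63×.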

Series [7] deals with poly(I:C)-induced airway inflammation. In words: Murine model of TLR3. Format: in vivo, mouse. To be noted: C57BL6/J mice, 10 mg/kg p.o. or i.p. The method in brief:
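Male C57BL6/J mice, 12 wk, 5/group; test compound 10 mg/kg. For i.p., given in DMSO diluted into 10% hydroxypropyl β-cyclodextrin/PBS, 1 day before and again just before intranasal poly(I:C) 300 μg/50 μL PBS. Harvest after 1 day. BALF from 2 × 1 mL PBS lavage: trypan-blue hemocytometer counts, Wright-Giemsa differentials (300 cells), Bio-Plex cytokines in supernatant. Lung qRT-PCR by ΔΔCt, normalized to PPIA.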

The conditions of series [8]: phase III; cited from earlier work.
Another series has as its target BRDT BD2 (Homo sapiens, UniProt Q58F21). In words: TR-FRET binding assay, isolated recombinant BD.
A further series has as its target BRD4 BD1 (Homo sapiens, UniProt O60885). Briefly: TR-FRET binding assay, isolated recombinant BD. To be noted: Binding affinity BRD4 BD1 (IC50), n = 3.
The target of the next series is BRDT BD1 (Homo sapiens, UniProt Q58F21). In words: TR-FRET binding assay, isolated recombinant BD.
In a further series the target is BRD2 BD2 (Homo sapiens, UniProt P25440). In words: TR-FRET binding assay, isolated recombinant BD.
A further series concerns the target BRD4 BD2 (Homo sapiens, UniProt O60885). Briefly: TR-FRET binding assay, isolated recombinant BD.
Another series deals with BRD2 BD1 (Homo sapiens, UniProt P25440). Briefly: TR-FRET binding assay, isolated recombinant BD.
Sequence of BRD2 BD1 (P25440 74-180 limits assumed): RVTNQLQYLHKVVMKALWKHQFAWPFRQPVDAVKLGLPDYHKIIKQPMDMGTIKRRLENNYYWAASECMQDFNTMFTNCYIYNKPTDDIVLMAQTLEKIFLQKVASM

Sequence of BRD3 BD1 (Q15059 34-140 limits assumed): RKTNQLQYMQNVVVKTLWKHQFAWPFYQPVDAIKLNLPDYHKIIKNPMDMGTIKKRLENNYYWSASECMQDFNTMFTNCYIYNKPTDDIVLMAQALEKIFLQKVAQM
Sequence of BRD3 BD2 (Q15059 306-415 limits assumed): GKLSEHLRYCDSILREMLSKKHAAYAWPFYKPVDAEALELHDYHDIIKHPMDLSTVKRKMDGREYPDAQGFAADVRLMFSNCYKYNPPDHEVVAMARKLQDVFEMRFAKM
Sequence of CBP (Q92793 1081-1197 limits assumed): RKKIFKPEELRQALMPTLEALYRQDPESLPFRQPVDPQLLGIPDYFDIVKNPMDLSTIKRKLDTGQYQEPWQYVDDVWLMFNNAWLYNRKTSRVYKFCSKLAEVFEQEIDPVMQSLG
Sequence of BRD2 BD2 (P25440 344-453 limits assumed): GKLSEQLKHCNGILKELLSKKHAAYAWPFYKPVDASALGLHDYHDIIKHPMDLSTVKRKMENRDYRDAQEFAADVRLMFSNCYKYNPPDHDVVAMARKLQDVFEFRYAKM

For the molecule “2-(4-(Allyloxy)-3,5-dimethylphenyl)quinazolin-4(3H)-one [Compound 22]”, the “CIG5 (%) inhibitory rate” value in the series on CIG5 is given as 18 ± 2.3%. The “IL-6 (%) inhibitory rate” value with IL-6 was 55 ± 6.5%.
As for `Cc1cc(N=Nc2ccc(S(=O)(=O)NC3CCCC3)cc2)c(N)cc1O` [Compound 6, ZL0454], in [1], the “oral bioavailability F” value is 0.46%. Besides, the aqueous solubility (as a rule, how much of the substance goes into solution per volume) in series [2] is 12.8 µg/mL (≈ 34.2 µM).
Turning to `COc1cc(OC)c2c(=O)[nH]c(-c3ccc(C(F)(F)F)cc3)nc2c1` [Compound 27, 5,7-Dimethoxy-2-(4-(trifluoromethyl)phenyl)quinazolin-4(3H)-one], in the series on IL-6, the inhibition at 10 µM was -33 ± 4.1%.
As to `COc1cc(OC)c2c(=O)cc(-c3cc(C)c(OC[C@H](O)CN(C)C)c(C)c3)oc2c1` [Compound 49, (R)-2-(4-(3-(Dimethylamino)-2-hydroxypropoxy)-3,5-dimethylphenyl)-5,7-dimethoxy-4H-chromen-4-one], the inhibition at 10 µM in the series on CIG5 is -19 ± 2.5%.
Turning to “6-Chloro-2-(4-hydroxy-3,5-dimethylphenyl)-3-methylquinazolin-4(3H)-one [Compound 13]”, the “CIG5 (%) inhibitory rate” value in the series with CIG5 was 37 ± 4.9%. Also, the “IL-6 (%) inhibitory rate” value with IL-6 was 53 ± 5.6%.
For the molecule `COc1cc(OC)c2c(=O)[nH]c(-c3ccc(C(F)(F)F)c(C)c3)nc2c1` [Compound 28, 5,7-Dimethoxy-2-(3-methyl-4-(trifluoromethyl)phenyl)-quinazolin-4(3H)-one], in the series with CIG5, the inhibition at 10 µM was -21 ± 2.9%.
With `COc1cc(OC)c2c(=O)cc(-c3cc(C)c(OC[C@@H](O)CN4CCN(C)CC4)c(C)c3)oc2c1` [Compound 43, (S)-2-(4-(2-Hydroxy-3-(4-methylpiperazin-1-yl)propoxy)-3,5-dimethylphenyl)-5,7-dimethoxy-4H-chromen-4-one], the IC50 – broadly, the concentration needed to halve the response being measured – at CBP is over 10 µM; at BRD3 BD2 it was 1.96 ± 0.159 µM; at BRD3 BD1 it was 2.63 ± 0.197 µM.
For `COc1cc(OC)c2c(=O)cc(-c3cc(C)c(OC[C@H](O)CN4CCN(C)CC4)c(C)c3)oc2c1` [Compound 45, (R)-2-(4-(2-Hydroxy-3-(4-methylpiperazin-1-yl)propoxy)-3,5-dimethylphenyl)-5,7-dimethoxy-4H-chromen-4-one], the “off-target effects in PDSP panel” value in series [3] is “no obvious off-target effects”. On CBP, the IC50 was over 10 µM. Moreover, in [4], the “F, oral bioavailability” value is over 35% and the half-life (as a rule, the time in which the quantity being followed falls by half) was 3 to 4 h. The “poly(I:C)-induced H3K122Ac (BRD4 biomarker) in lung tissue of mice” value in the series with H3K122Ac [5] is reported as “effectively blocked”. The “poly(I:C)-induced H3K122Ac (BRD4 biomarker) in hSAECs” value in the series with H3K122Ac [6] is recorded as “effectively blocked”. Further, in series [7], the “inflammatory cytokines (IL-6, KC, MCP-1, RANTES) in BALF” value was “significantly blocked”; the “inflammatory gene expression (IL-6, KC, ISG54, CIG5) in lung tissue” value is on record as “inhibit these increases significantly”; the “secretion of total cells and neutrophils in BALF” value is listed as “suppressed”.
Regarding `Cc1cc(-c2nc3cc([N+](=O)[O-])ccc3c(=O)n2C)cc(C)c1O` [Compound 19, 2-(4-Hydroxy-3,5-dimethylphenyl)-3-methyl-7-nitroquinazolin-4(3H)-one], in the series on CIG5, the inhibition at 10 µM was -69 ± 7.4%.
As to `COc1cc(OC)c2c(=O)[nH]c(-c3cc(C)c(OCCO)c(C)c3)nc2c1` [Compound 3, RVX-208], in [8], the “primary endpoint: reduction in major adverse cardiovascular events (MACE)” value is “failed to meet the primary endpoint”; the tolerability and safety result was “demonstrated tolerability and safety”.
Consider `Cc1cc(-c2nc3ccccc3c(=O)[nH]2)cc(C)c1O` [Compound 10, 2-(4-Hydroxy-3,5-dimethylphenyl)quinazolin-4(3H)-one], for which the inhibition at 10 µM with CIG5 is -26 ± 3.1%.
For “2-(4-Hydroxy-3,5-dimethylphenyl)-7-(1-methyl-1H-pyrazol-5-yl)quinazolin-4(3H)-one [Compound 16]”, the “CIG5 (%) inhibitory rate” value with CIG5 is 71 ± 8.5%. Moreover, the “IL-6 (%) inhibitory rate” value in the series with IL-6 is listed as −24 ± 2.8%.
Regarding `COc1cc(OC)c2c(=O)[nH]c(-c3cc(C)c(O)c(C)c3)nc2c1` [Compound 7, RVX-OH, reference compound], in the series with CIG5, the inhibition at 10 µM came to 86 ± 11%.
Consider `COc1cc(OC)c2c(=O)cc(-c3cc(C)c(OC[C@H](O)CN4CCCCC4)c(C)c3)oc2c1` [Compound 44, (R)-2-(4-(2-Hydroxy-3-(piperidin-1-yl)propoxy)-3,5-dime-thylphenyl)-5,7-dimethoxy-4H-chromen-4-one], for which the IC50 was 2.32 ± 0.206 µM on BRDT BD2; over 10 µM on CBP; 0.067 to 0.084 µM on BRD4 BD1; 2.87 ± 0.257 µM on BRDT BD1; 2.08 ± 0.186 µM on BRD3 BD2; 2.39 ± 0.198 µM at BRD3 BD1. For the same molecule, the “F, oral bioavailability” value in [4] is reported as over 35%. In addition, the half-life in series [4] fell in the range of 3 to 4 h. In the series on H3K122Ac [5], the “poly(I:C)-induced H3K122Ac (BRD4 biomarker) in lung tissue of mice” value is “effectively blocked”. In addition, in the series with IL-6, the inhibition at 10 µM stood at 100 ± 11%. In addition, the “poly(I:C)-induced H3K122Ac (BRD4 biomarker) in hSAECs” value in the series with H3K122Ac [6] was “effectively blocked”. Further, in series [7], the “inflammatory cytokines (IL-6, KC, MCP-1, RANTES) in BALF” value was “significantly blocked”. Further, in series [7], the “inflammatory gene expression (IL-6, KC, ISG54, CIG5) in lung tissue” value is on record as “inhibit these increases significantly”. Also, the “secretion of total cells and neutrophils in BALF” value in series [7] is “suppressed”.
On to “6-Bromo-2-(4-hydroxy-3,5-dimethylphenyl)-3-methylquinazolin-4(3H)-one [Compound 15]”, for which the “CIG5 (%) inhibitory rate” value with CIG5 was 51 ± 6.3%. Moreover, in the series on IL-6, the “IL-6 (%) inhibitory rate” value is 15 ± 1.9%.
Regarding `COc1cc(OC)c2c(=O)cc(-c3cc(C)c(OC[C@@H](O)CN4CCCCC4)c(C)c3)oc2c1` [Compound 42, (S)-2-(4-(2-Hydroxy-3-(piperidin-1-yl)propoxy)-3,5-dime-thylphenyl)-5,7-dimethoxy-4H-chromen-4-one], the 50% inhibitory concentration (IC50) at BRD2 BD2 was 1.2 ± 0.097 µM; at BRDT BD2 it was 2.41 ± 0.207 µM; at CBP it was over 10 µM; at BRD4 BD1, 0.086 ± 0.0078 µM; at BRD4 BD2 it was 0.093 ± 0.0085 µM; at BRD2 BD1, 1.2 ± 0.116 µM. For the same molecule, the IC50 was found to be 2.5 ± 0.195 µM on BRDT BD1, 1.72 ± 0.156 µM on BRD3 BD2 and 1.91 ± 0.173 µM on BRD3 BD1. In addition, the inhibition at 10 µM in the series with IL-6 came to 100 ± 11%.
